Here are results for 16 molecules from ChEMBL document CHEMBL4190289, “Antifungal and Cytotoxic β-Resorcylic Acid Lactones from a Paecilomyces Species” (J Nat Prod, 2017).

The IC50 is the concentration at which inhibition is half-maximal.

Counter-ions that a name gives are not always drawn.

One test concerns Fusarium verticillioides. Nature of the test: Antifungal activity against Fusarium verticillioides after 8 hrs by conidial germination assay. The test is classed as functional, organism-based. Summed up:
(§1)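 Conidia from PDA cultures (P. litchii 7-day-old, F. verticillioides 3-day-old), diluted in half-strength PDB, counted and used immediately. Samples in DMSO as 2-fold series; final 0.625 to 80 μg/mL. Incubated 8 h at 30 °C, 150 rpm. Germination scored microscopically (germ tube ≥1.5× spore diameter), >200 conidia per replicate, triplicate. Thiram positive, DMSO negative control. IC50 from logistic nonlinear regression.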

For a further test, the system named is Phytophthora litchii. As to the kind of experiment: Antifungal activity against Peronophythora litchii after 8 hrs by conidial germination assay. In kind it is functional, organism-based. In outline: as §1
The next test has as its system A549. Nature of the test: Cytotoxicity against human A549 cells after 72 hrs by MTT assay. In kind it is functional, cell-based. The following applies: A549, 72 h. In outline:
(§2)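 MTT colorimetric readout. DMSO stocks serially diluted in culture medium to final 50, 10, 2, 0.4, 0.08 and 0.016 μM, quadruplicate wells per concentration. Adriamycin as positive control. Inhibition rate computed from treated, control and blank OD. IC50 by nonlinear regression of logistic dose–response curves. Means ± SD of three independent experiments.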
(In general: Tetrazolium dyes change colour on reduction, which living cells bring about.)

The test system of another test is HeLa. Nature of the test: Cytotoxicity against human HeLa cells after 72 hrs by MTT assay. In kind it is functional, cell-based. Summed up: as §2
A further test concerns MCF7. Nature of the test: Cytotoxicity against human MCF7 cells after 72 hrs by MTT assay. In kind it is functional, cell-based. The following applies: MCF7, 72 h. In outline:
as §2

Consider `CN(C)C(=S)SSC(=S)N(C)C` [THIRAM], for which the figures for the IC50 in the test on Fusarium verticillioides and in the test on Phytophthora litchii were 1.7 µM and 4.6 µM, respectively.
Take `C[C@@H]1C[C@H]2C=CC[C@H](CC(=O)Cc3cc(O)cc(O)c3C(=O)O1)O2`: the IC50 was over 100 µM with Fusarium verticillioides; 41 µM in the test on Phytophthora litchii; 4.1 µM in the test with A549; 3.9 µM in the test on HeLa; 4.9 µM with MCF7.
The corresponding values for `CO[C@@H]1CC/C=C/C[C@@H](C)OC(=O)c2c(O)cc(O)cc2CC(=O)C1` are over 100 µM, 19.3 µM, over 10 µM, over 10 µM and over 10 µM.
The corresponding values for `C[C@@H]1C[C@H]2O[C@@H]2/C=C\C=C\C(=O)Cc2c(Cl)c(O)cc(O)c2C(=O)O1` [RADICICOL] are 8 µM, 1.4 µM, 0.1 µM, 0.1 µM and 0.4 µM.
The corresponding values for `C[C@H]1C/C=C/CC(=O)CC/C=C/c2cc(O)cc(O)c2C(=O)O1` are over 100 µM, over 100 µM, 3.9 µM, 3.6 µM and 6.9 µM.
With `C[C@@H]1C[C@H]2O[C@@H]2CC/C=C/C(=O)Cc2cc(O)cc(O)c2C(=O)O1` [MONOCILLIN III], the IC50 with Fusarium verticillioides is over 100 µM; in the test on Phytophthora litchii it was 12 µM; with A549 it was 2.1 µM; with HeLa it was 3.4 µM; with MCF7 it was over 10 µM.
For the molecule `COc1cccc2c1C(=O)c1c(O)c3c(c(O)c1C2=O)C[C@@](O)(C(=O)CO)C[C@@H]3O[C@H]1C[C@H](N)[C@H](O)[C@H](C)O1` [DOXORUBICIN HYDROCHLORIDE], the half-maximal inhibitory concentration (IC50) is 0.1 µM with A549 and 0.3 µM in the test on HeLa.
In the case of `C[C@@H]1Cc2ccccc2C(=O)Cc2cc(O)cc(O)c2C(=O)O1`, the IC50 in the test on Fusarium verticillioides is over 100 µM; in the test on Phytophthora litchii it was over 100 µM; with A549, over 10 µM; in the test on HeLa, over 10 µM; in the test with MCF7 it was over 10 µM.
Regarding `C[C@@H]1C/C=C/CC[C@@H](O)CC(=O)Cc2cc(O)cc(O)c2C(=O)O1`, the half-inhibitory concentration (IC50) in the test on Fusarium verticillioides was over 100 µM; in the test with Phytophthora litchii, over 100 µM; with A549, over 10 µM; with HeLa it was over 10 µM; in the test with MCF7 it was over 10 µM.
Take `COc1cc(O)c2c(c1)[C@H]1O[C@@H]1CC1=C(O)C(=O)C[C@H]1C[C@H](C)OC2=O`: the IC50 is over 100 µM in the test on Fusarium verticillioides; over 100 µM in the test on Phytophthora litchii; over 10 µM with A549; over 10 µM with HeLa; over 10 µM with MCF7.
In the case of `C[C@@H]1C/C=C/CCCCC(=O)Cc2cc(O)cc(O)c2C(=O)O1` [MONOCILLIN IV], the IC50 is over 100 µM in the test on Fusarium verticillioides; 33.6 µM in the test with Phytophthora litchii; over 10 µM in the test on A549; over 10 µM in the test on HeLa; 3.6 µM in the test on MCF7.
In the case of `C[C@@H]1C/C=C/CC/C=C/C(=O)Cc2cc(O)cc(O)c2C(=O)O1`, the IC50 in the test on Fusarium verticillioides was over 100 µM; with Phytophthora litchii, 9.8 µM; in the test on A549 it was 1.7 µM; in the test on HeLa it was 2.7 µM; in the test on MCF7, 4.1 µM.
The matching figures for `COc1cc(O)c2c(c1)[C@H]1O[C@@H]1CC1=C(O)C(=O)C[C@@H]1C[C@H](C)OC2=O`: over 100 µM, over 100 µM, over 10 µM, over 10 µM and over 10 µM.
The corresponding values for `COc1cc(O)c2c(c1)[C@H]1O[C@@H]1C[C@H](O)[C@H](O)C(=O)/C=C\C[C@H](C)OC2=O` [HYPOTHEMYCIN] are 1.1 µM, 1.9 µM, 1 µM, 1 µM and 3.3 µM.
The corresponding values for `C[C@@H]1C/C=C/CC/C=C\C(=O)Cc2cc(O)cc(O)c2C(=O)O1` are over 100 µM, 9.2 µM, 4.1 µM, 3.6 µM and 1.7 µM.
As for `C[C@@H]1C[C@H]2O[C@@H]2/C=C\C=C\C(=O)Cc2cc(O)cc(O)c2C(=O)O1` [MONOCILLIN I], the half-inhibitory concentration (IC50) with Fusarium verticillioides is over 100 µM; in the test with Phytophthora litchii, 7.9 µM; in the test with A549, 2.6 µM; with HeLa it was 2.7 µM; in the test with MCF7, 8.1 µM.
